An excerpt weighted towards active compounds, which were near 0.55% of everything screened.
TRPML3 agonist – human mucolipin-3 channel agonism. HEK293 TRPML3-YFP, Fluo-8 calcium fluorescence; 100% = the carbachol control signal. 220,000 tested, 0.29% active. activation, % at 3 µM. AID 1448;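 active means activation above its plate's cutoff, the mean activation of the plate's test wells plus 3 SD, cut at about 12% in these data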
Target sequence (Q8TDD5 whole entry, looked up): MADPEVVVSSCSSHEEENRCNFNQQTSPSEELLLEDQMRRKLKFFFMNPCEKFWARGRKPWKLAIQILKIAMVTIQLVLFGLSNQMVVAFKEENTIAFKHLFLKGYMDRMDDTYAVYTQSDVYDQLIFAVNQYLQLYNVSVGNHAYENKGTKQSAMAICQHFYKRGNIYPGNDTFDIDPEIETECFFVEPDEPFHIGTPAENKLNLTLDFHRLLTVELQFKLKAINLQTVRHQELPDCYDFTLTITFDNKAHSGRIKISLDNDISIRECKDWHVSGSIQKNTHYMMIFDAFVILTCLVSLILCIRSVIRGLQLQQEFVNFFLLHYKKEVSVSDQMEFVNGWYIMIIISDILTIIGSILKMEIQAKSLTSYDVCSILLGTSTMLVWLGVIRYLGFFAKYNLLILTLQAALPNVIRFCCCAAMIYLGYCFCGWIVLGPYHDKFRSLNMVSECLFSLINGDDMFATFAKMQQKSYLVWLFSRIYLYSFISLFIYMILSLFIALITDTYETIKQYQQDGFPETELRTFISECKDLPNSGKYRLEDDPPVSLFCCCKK
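Test system: TRPML3-YFP stable HEK293 cells. Doses: single point at 3 µM. Incubation: dye loading 1 h 37 °C then 30 min ambient, 125 s read. Signal: Fluo-8 calcium dye fluorescence, ex 470-495, em 515-575 nm. Measure: percent activation from peak-to-basal fluorescence ratio, scaled between DMSO and carbachol.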
OXTR potentiate – human OXTR potentiation | AID 2445 | CHO-OTR cells, Fluo-8 calcium fluorescence, potentiator mode; 0% = oxytocin EC15, 100% = EC100 | P30559 | activation, % at 3 µM | 320,000 tested, 0.061% active;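 active means activation above that plate's cutoff, the mean activation of tested compounds plus 3 SD, cut at about 6.6% in these data, passing the limit was not always enough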
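System: human OTR in CHO cells; Also added: sub-maximal oxytocin, roughly EC15; Timing: compound 6 min at room temperature before oxytocin, 100 s read; Technique: Fluo-8 intracellular calcium fluorescence, ex 470-495, em 515-575 nm; Controls: oxytocin EC15 low and EC100 high; Replication: singlicate.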
zfTRPN1 agonist – agonists of zebrafish TRPN1 channel; HEK293 zebrafish TRPN1-YFP, Fluo-8 calcium fluorescence; 100% = response to 87 µM carbachol; activation, % at 3 µM; 220,000 tested, 0.18% active; AID 1424;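 active means activation above its plate's cutoff, the mean activation of test wells on that plate plus 3 SD, cut at about 19% in these data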
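Material – zebrafish TRPN1-YFP in HEK293 cells · Doses – 3 µM single point · Schedule – dye 1 h 37 °C plus 30 min RT · Signal – Fluo-8 calcium fluorescence, excitation 470-495 nm, emission 515-575 nm · Read-out – % activation versus carbachol response · Control set – carbachol high, DMSO low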
V1aR counter – counter-screen for oxytocin receptor agonists: human V1a receptor agonists | CHO-V1R cells, Fluo-8 calcium fluorescence, agonist mode; 0% DMSO, 100% 3 nM vasopressin | activation, % at 3 µM | P37288 | 320,000 tested, 0.25% active;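 active means activation above the mean activation of all tested compounds plus 3 SD, per screening run, cut at about 20% in these data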;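 further: signal is peak over basal fluorescence ratio across a 100 second FLIPR read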
OXTR ag – activates the human oxytocin receptor; P30559; AID 2435; activation, % at 3 µM; 320,000 tested, 0.32% active; CHO-OTR cells, Fluo-8 calcium fluorescence; normalized: DMSO 0%, oxytocin 100%;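 active means activation above the mean of all tested compounds plus 3 SD, cutoff set per screening run, cut at about 20% in these data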;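 further: peak over basal fluorescence ratio from a 100 s FLIPR kinetic read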
OXTR agonist cf – confirmation of human oxytocin receptor agonists; shares compounds with OXTR ag; CHO-OTR cells, Fluo-8 calcium fluorescence, agonist; activation, % at 3 µM; 390 tested, 20% active; AID 434963;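 active means mean activation above about 20% derived from the earlier single-dose screen, limit read from the data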;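 further: peak over minimum fluorescence ratio per well during a 100 second FLIPR read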
V1aR counter 3x – activates V1a receptor in oxytocin agonist counter-screen; shares compounds with OXTR ag; CHO-V1R cells, Fluo-8 calcium fluorescence; activation, % at 3 µM; 390 tested, 10% active;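 active means mean activation over triplicate exceeds the hit threshold set in the earlier primary screen, cut at about 20% in these data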;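 further: peak over basal fluorescence ratio within a 100 second read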
A number is an active result; 0 = inactive; - = not tested or not shown.

SMILES	TRPML3 agonist	OXTR potentiate	zfTRPN1 agonist	V1aR counter	OXTR ag	OXTR agonist cf	V1aR counter 3x
COc1ccccc1Oc1ccc2c(c1)C(=O)N(CC(=O)O)C2=O	-	0	-	0	0	-	-
COc1ccccc1-[n+]1c(C)cc(/C=C2\Sc3ccccc3N2C)cc1C	12	0	26	0	26	26	26
N#C/C(=C\c1ccc(N2CCOCC2)o1)c1nc2ccccc2[nH]1	0	0	0	0	43	176	259
O=C(Nn1c(SCc2cccc([N+](=O)[O-])c2)nc2ccccc2c1=O)c1ccccc1	0	0	0	0	0	-	-
O=C(COC(=O)c1cc(S(=O)(=O)N2CCCC2)ccc1O)Nc1ccc(SC(F)F)cc1	-	0	-	0	21	0	0
Cc1ccccc1OCCNc1cc(N2CC(C)NC(C)C2)ccc1[N+](=O)[O-] (centres undefined)	0	0	0	0	20	0	0
O=C(N/N=C/c1sc2ccccc2c1O)c1ccccc1	0	0	0	0	21	30	48
O=c1oc2ccccc2c(NC2CCCCC2)c1NS(=O)(=O)c1ccc(F)c(Cl)c1	-	0	-	0	0	-	-
COc1cc(OC)c(OC)cc1CCC(C)NCCC(c1ccccc1)c1ccccc1 (centres undefined)	-	0	-	0	22	0	0
O=C(C/C=N\OCc1ccc([N+](=O)[O-])cc1)Nc1ccccc1	0	0	0	0	0	-	-
CC1(C)OC(C(=O)NC2CCCCC2)C(C(=O)NC2CCCCC2)O1 (centres undefined)	0	0	0	0	0	-	-
O=C(c1ccncc1)N1CCN(C(=O)c2cccc3ccccc23)CC1	0	0	0	0	0	-	-
COc1ccc(OC)c(NC(=O)Cc2nn(C)c(=O)c3ccccc23)c1	0	0	0	0	20	0	0
COc1ccccc1Oc1ccc2c(c1)C(=O)N(c1ccc(O)cc1)C2=O	0	0	0	0	26	0	0
Cc1cc(N2CCCCC2)nc(NCc2ccccc2)n1	0	0	47	0	25	0	0
Oc1ccc(Cl)cc1CNCc1ccc(Cl)nc1	-	0	-	0	20	21	0
CC(C)=NOC(=O)c1c(C)noc1-c1snnc1C	0	0	0	0	0	-	-
CCOC(=O)c1nc(C)n(-c2ccc([N+](=O)[O-])cc2)n1	0	0	0	0	0	-	-
Cc1ccc(Cl)cc1N1CCN(C(=O)C2CCN(S(=O)(=O)c3c(C)nn(C)c3C)CC2)CC1	0	0	0	0	21	0	0
O=C1CCC(=O)N1c1ccccc1OS(=O)(=O)c1ccccc1	-	0	-	0	0	-	-
Cc1ccc(/C=N/n2c(-c3cccs3)n[nH]c2=S)cc1	0	0	0	0	0	-	-
COC(=O)c1cc(S(=O)(=O)N(C)C2CCCCC2)oc1C	0	0	0	0	0	-	-
Oc1ccc(Cl)cc1CNCc1ccc(F)c(F)c1	-	0	-	0	0	-	-
O=C(CCc1ccc(S(=O)(=O)N2CCOCC2)cc1)Nc1ccc(N2CCOCC2)cc1	0	0	0	0	0	-	-
O=C(Cc1cccs1)N(Cc1ccco1)C1(C(=O)NC2CCCC2)CCCCC1	0	0	0	0	20	0	0
SMILES	TRPML3 agonist	OXTR potentiate	zfTRPN1 agonist	V1aR counter	OXTR ag	OXTR agonist cf	V1aR counter 3x
O=C(COc1ccc2ccc(=O)oc2c1)Nc1cccc(S(=O)(=O)N2CCCCC2)c1	-	0	-	0	21	0	0
O=C(NC(=S)NCCc1ccccn1)c1ccccc1	0	0	0	0	0	-	-
Cc1csc(NC(=O)CSc2nnc(-c3ccccn3)n2-c2ccc(C)c(C)c2)n1	0	0	0	0	0	-	-
COc1ccc(CCNCC(O)COc2cccc(Br)c2)cc1OC (centres undefined)	0	0	0	0	0	-	-
CCOC(=O)c1csc(NC(=O)CSc2nnnn2-c2ccc3c(c2)OCCO3)n1	0	0	0	0	23	0	0
COc1ccc2nc(N3CCN(C(=O)C4COc5ccccc5O4)CC3)sc2c1 (centres undefined)	-	0	-	0	0	-	-
O=C1NC(=O)C(CC(=O)N(Cc2ccco2)C2(C(=O)NC3CCCC3)CCCCC2)N1 (centres undefined)	0	0	0	0	0	-	-

Source: PubChem BioAssay
